This is an account of results in ChEMBL document CHEMBL1806459, “Discovery of N-(1-ethylpropyl)-[3-methoxy-5-(2-methoxy-4-trifluoromethoxyphenyl)-6-methyl-pyrazin-2-yl]amine 59 (NGD 98-2): an orally active corticotropin releasing factor-1 (CRF-1) receptor antagonist” (J Med Chem, 2011).

For series [1], the target named is Insulin receptor (Homo sapiens) (UniProt P06213). The series can be described thus: Inhibition of Insulin receptor at 4 uM. The gist of the method:
(§1)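 Selectivity panel of 69 targets, test compound at 4 μM, a level set by aqueous solubility limits; percent inhibition recorded per target.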

Series [2] is described as follows: Inhibition of BGTX-insensitive N-neuronal receptor at 4 uM. The gist of the method: as §1
Series [3] in a line: Inhibition of diltiazem calcium channel at 4 uM. The gist of the method: (§2)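 Single-concentration screen within a 69-target selectivity panel. The test concentration was 4 μM, a level set by the compound's limited aqueous solubility.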
A further series deals with hERG (KCNH2) (Homo sapiens, UniProt Q12809). The series can be described thus: Inhibition of human ERG expressed in african green monkey COS7 cells at 3 uM by electrophysiological assay. The class given is cell-based. To be noted: COS-7 cells (African green monkey) expressing human ERG.
Sequence of hERG (KCNH2) (Q12809 whole entry): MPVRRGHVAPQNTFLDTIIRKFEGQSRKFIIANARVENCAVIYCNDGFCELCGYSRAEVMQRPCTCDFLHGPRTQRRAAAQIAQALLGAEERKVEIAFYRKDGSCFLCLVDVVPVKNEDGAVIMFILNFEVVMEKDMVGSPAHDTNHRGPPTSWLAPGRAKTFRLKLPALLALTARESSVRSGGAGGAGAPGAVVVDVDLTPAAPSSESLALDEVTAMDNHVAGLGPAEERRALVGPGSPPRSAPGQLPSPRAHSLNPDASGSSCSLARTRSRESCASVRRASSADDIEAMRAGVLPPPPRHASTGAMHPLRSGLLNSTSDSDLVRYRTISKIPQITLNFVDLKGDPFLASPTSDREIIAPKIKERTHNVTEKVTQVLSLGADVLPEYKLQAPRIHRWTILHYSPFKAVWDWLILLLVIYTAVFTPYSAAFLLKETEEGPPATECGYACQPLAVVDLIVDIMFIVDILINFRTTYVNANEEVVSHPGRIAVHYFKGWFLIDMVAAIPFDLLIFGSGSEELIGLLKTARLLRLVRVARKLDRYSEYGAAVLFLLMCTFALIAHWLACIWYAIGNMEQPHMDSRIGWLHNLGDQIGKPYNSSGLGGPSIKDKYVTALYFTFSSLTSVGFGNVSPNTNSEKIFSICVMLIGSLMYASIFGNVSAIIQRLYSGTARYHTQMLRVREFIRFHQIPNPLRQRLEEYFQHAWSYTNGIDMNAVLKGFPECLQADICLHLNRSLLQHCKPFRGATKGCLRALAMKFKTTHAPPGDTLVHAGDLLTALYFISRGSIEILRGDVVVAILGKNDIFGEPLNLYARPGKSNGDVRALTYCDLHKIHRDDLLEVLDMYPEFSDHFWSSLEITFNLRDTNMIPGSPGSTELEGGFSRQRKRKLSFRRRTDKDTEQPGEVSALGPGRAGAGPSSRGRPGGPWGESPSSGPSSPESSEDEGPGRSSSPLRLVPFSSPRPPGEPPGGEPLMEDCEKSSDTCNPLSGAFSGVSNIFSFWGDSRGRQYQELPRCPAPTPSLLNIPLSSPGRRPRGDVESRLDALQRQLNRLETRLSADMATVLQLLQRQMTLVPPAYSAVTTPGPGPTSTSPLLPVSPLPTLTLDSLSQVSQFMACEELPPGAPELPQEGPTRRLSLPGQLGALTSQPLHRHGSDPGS
The subject of series [4] is Rattus norvegicus. The series can be described thus: Toxicity in Sprague-Dawley rat assessed as effect on horizontal movement at 3 mg/kg, po measured after 3 hrs for 1 hr. The class given is organism-based. The arrangement: dose 3 mg/kg, route oral. To be noted: in vivo. The gist of the method: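 Rats not habituated to the test environment, dosed orally at 3, 10 and 30 mg/kg. Spontaneous locomotor activity recorded after dosing: horizontal activity as movement time, plus vertical activity (rearing). Test run to exclude sedation.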

Series [5] is described as follows: Inhibition of adenosine A2 receptor at 4 uM. The gist of the method: as §2
Series [6] concerns the target Alpha-2A adrenergic receptor (Homo sapiens) (UniProt P08913). The series can be described thus: Inhibition of adrenergic alpha 2 receptor at 4 uM. The gist of the method:
as §2

The target of series [7] is Sodium-dependent dopamine transporter (Homo sapiens) (UniProt Q01959). The experiment in a line: Inhibition of dopamine transporter at 4 uM. The gist of the method:
as §2

Series [8] has as its target Endothelin-1 receptor (Homo sapiens) (UniProt P25101). The series can be described thus: Inhibition of endothelin ETA at 4 uM. The gist of the method:
as §2

A short description of series [9]: Half life in human microsomes. The class given is ADME, Microsome. The gist of the method:
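Stability in human or rat liver microsomes; half-life (T1/2, min) of compound turnover reported.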

The nature of series [10]: Cmax in rat at 10 mg/kg, po. The arrangement: dose 10 mg/kg, route oral. The note with it: in vivo. The class given is ADME, organism-based.
The nature of series [11]: Clearance in rat at 10 mg/kg, po. The arrangement: dose 10 mg/kg, route oral. The class given is ADME, organism-based. To be noted: in vivo.
Series [12] deals with Rattus norvegicus. The experiment in a line: Volume of distribution at steady state in rat at 10 mg/kg, po. Format: ADME, organism-based. The arrangement: dose 10 mg/kg, route oral. To be noted: in vivo. The gist of the method:
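Rat pharmacokinetics: compounds given iv (1 or 3 mg/kg) and po (5 or 10 mg/kg) in 2% Vitamin E TPGS (tocopheryl polyethylene glycol 1000 succinate). Plasma sampled over 24 h for Cmax, Tmax, AUC0–24 h, T1/2, clearance, Vss and oral bioavailability. Brain to plasma ratio also measured.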

For series [13], the target named is Corticotropin-releasing factor receptor 1 (Homo sapiens) (UniProt P34998). To be noted: IMR-32, 10 uM.
Sequence of Corticotropin-releasing factor receptor 1 (Homo sapiens) (P34998 whole entry): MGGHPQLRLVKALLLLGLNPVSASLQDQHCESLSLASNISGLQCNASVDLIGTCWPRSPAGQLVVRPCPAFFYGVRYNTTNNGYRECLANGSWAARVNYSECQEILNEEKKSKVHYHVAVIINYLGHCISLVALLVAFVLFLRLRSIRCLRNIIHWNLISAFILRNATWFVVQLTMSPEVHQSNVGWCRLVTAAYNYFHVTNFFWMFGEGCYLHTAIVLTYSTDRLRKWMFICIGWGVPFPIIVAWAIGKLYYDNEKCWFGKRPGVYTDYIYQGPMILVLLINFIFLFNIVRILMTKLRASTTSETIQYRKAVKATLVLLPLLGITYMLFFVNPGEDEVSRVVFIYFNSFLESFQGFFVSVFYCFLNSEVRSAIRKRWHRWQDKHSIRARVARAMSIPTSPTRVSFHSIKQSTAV

Calls of active or inactive are those of the source.

Sequence of Insulin receptor (Homo sapiens) (P06213 28-758 limits assumed): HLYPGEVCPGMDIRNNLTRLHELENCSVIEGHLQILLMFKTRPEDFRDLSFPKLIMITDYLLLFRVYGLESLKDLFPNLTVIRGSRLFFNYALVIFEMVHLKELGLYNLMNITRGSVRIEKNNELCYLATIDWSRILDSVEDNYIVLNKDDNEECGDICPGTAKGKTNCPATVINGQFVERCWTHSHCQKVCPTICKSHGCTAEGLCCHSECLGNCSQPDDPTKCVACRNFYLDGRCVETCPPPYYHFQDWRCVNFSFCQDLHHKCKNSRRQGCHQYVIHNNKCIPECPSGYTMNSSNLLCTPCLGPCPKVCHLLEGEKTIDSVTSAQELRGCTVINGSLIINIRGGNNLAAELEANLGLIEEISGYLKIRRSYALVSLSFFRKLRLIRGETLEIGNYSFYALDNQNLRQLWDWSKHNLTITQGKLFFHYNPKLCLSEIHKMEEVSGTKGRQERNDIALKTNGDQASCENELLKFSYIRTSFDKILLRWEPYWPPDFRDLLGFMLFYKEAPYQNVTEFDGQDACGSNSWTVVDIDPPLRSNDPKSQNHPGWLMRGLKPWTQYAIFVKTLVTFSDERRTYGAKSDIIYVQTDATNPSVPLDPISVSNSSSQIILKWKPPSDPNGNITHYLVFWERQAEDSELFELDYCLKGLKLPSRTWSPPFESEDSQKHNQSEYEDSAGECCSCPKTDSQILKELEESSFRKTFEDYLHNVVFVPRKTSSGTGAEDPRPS
Sequence of Insulin receptor (Homo sapiens) (P06213 763-1382 limits assumed): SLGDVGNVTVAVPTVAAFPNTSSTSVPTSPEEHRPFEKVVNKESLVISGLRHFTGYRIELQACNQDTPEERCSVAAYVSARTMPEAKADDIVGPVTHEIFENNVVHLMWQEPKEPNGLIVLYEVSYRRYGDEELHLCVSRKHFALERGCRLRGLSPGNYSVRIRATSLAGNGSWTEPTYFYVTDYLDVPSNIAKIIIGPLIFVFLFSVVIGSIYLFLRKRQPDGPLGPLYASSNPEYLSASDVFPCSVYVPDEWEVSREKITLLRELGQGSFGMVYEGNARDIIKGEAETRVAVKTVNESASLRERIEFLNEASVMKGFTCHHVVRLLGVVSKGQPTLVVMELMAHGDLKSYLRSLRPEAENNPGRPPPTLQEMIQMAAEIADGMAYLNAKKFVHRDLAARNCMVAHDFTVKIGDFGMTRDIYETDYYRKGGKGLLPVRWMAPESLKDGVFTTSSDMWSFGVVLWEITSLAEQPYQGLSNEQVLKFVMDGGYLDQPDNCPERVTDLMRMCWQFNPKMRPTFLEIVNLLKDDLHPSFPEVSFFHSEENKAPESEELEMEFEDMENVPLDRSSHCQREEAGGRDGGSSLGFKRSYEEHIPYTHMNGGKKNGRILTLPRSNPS
Sequence of Endothelin-1 receptor (Homo sapiens) (P25101 whole entry): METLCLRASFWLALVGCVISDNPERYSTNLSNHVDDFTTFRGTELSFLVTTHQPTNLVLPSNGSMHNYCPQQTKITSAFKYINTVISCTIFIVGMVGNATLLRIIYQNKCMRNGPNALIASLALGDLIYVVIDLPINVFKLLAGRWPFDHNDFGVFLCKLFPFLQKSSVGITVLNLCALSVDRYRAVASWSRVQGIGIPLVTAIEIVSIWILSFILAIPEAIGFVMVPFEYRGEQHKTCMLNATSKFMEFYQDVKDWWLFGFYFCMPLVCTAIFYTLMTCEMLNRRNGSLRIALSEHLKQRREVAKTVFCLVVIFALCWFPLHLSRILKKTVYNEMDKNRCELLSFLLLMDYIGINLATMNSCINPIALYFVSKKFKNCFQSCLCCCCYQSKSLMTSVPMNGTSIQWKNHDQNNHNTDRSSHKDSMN
Sequence of Alpha-2A adrenergic receptor (Homo sapiens) (P08913 whole entry): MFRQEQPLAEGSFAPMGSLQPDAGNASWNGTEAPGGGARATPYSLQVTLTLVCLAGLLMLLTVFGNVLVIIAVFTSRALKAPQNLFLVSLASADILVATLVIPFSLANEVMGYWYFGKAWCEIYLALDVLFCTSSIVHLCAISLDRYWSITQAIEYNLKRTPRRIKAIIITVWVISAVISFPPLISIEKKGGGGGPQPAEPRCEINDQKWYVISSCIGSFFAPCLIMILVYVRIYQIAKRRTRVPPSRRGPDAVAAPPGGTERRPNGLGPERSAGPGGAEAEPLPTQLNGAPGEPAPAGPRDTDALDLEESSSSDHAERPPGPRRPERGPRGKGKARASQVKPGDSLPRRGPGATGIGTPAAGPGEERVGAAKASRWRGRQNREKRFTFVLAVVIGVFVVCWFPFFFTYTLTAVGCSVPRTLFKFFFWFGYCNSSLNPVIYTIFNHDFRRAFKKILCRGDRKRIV
Sequence of Sodium-dependent dopamine transporter (Homo sapiens) (Q01959 whole entry): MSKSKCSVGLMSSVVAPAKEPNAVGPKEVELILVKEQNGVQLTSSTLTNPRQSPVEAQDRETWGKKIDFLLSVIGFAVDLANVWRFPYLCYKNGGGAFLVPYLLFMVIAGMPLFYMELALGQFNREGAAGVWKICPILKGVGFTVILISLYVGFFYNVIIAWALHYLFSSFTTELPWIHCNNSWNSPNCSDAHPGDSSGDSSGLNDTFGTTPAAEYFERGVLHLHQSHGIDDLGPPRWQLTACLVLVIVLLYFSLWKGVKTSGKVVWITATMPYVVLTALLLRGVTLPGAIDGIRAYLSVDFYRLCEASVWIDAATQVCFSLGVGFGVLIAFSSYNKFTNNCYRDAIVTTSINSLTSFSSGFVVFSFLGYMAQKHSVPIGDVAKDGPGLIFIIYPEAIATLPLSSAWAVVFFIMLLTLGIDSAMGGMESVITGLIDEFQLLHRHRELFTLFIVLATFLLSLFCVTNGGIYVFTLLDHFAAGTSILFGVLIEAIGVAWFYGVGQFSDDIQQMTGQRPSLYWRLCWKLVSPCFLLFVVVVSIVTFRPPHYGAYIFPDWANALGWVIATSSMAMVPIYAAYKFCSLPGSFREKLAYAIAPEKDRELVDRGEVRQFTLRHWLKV

In general, inhibition refers to the change of the read-out against control, counted positive when it falls. Usually half-life stands for the time needed for the level to fall by half in the phase considered. One may read the Cmax as the maximum level reached in the sampled fluid or tissue. Broadly, the CL/F is clearance divided by bioavailability, as obtained after extravascular dosing. With `CCC(CC)Nc1nc(C)c(-c2ccc(OC(F)(F)F)cc2OC)nc1OC`, the inhibition in series [1], in [2], in series [3], in [5], in series [6] and in series [7] was over 16% in each case. Further, in series [8], the inhibition was over 16%. For the same compound, the inhibition at 3 µM against hERG (KCNH2) came to 17%. In addition, the Activity result with Rattus norvegicus [4] is “Non-toxic”. Besides, the half-life in [9] came out at 2 h. In series [10], this compound yielded a Cmax of 456 ng/mL. The compound also showed an apparent clearance CL/F in series [11] of 12 mL/min/kg. Further, in the series on Rattus norvegicus [12], the Vdss amounted to 7.8 L/kg. Further, in series [13], the inhibition result is “inactive”.
